From PubChem BioAssay
In the library only some 1.9% were active in any assay of this set; here they are far more common.
UCH37 inh: inhibitors of human UCH37 deubiquitinase, primary screen, biochemical, Ub-AMC cleavage, fluorescence. Ubiquitin carboxyl-terminal hydrolase isozyme L5 (Homo sapiens), Q9Y5K5. purified proteasome/UCH37. inhibition, % (concentration not given with the values). actives 0.33% (n = 330,000). AID 588478, 2011;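 active = mean inhibition over replicate wells above about 20%, limit read from the data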
Target sequence (Q9Y5K5 whole entry, looked up): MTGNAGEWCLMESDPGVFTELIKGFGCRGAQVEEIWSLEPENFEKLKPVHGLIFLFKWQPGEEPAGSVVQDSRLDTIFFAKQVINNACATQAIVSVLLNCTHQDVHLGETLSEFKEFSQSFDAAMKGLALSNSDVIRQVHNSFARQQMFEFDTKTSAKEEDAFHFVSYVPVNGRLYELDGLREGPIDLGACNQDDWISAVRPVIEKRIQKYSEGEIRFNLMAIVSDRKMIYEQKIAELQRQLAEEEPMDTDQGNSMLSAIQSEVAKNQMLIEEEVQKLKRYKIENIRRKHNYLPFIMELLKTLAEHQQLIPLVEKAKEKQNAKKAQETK
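Schedule: 30 min plus 25 min, room temperature / Material: human UCH37 within purified proteasomes / Technique: AMC fluorescence intensity at 355/460 nm / Buffer or medium: pH 7.4 Tris-HCl (50 mM) with ovalbumin, ATP-MgCl2, DTT / Controls: wells without proteasome as full block, compound-free enzyme plus substrate as uninhibited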
aDG glyco act: activators of alpha-DG glycosylation, primary screen, uHTS, Pro5-aDG cells, AlphaScreen. alpha-DG glycosylation AlphaScreen (IIH6); 0% Pro5, 100% B10-LARGE cell signal. activation, % at 10 µM. actives 0.22% (n = 360,000). AID 624168, 2012;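 active = activation of at least 8% versus controls, or a plate z-score of at least 8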;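 note: Pro5 are CHO cells carrying HIG-tagged alpha-DG that lacks glycosylation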
MsrA inhibitor: bovine MsrA enzyme inhibitors, primary screen, biochemical, absorbance, HTS; inhibition, % at 15.5 µM; Methionine sulfoxide reductase A (Bos taurus); purified bovine MsrA, absorbance read-out; actives 0.75% (n = 360,000); in the data active = inhibition above about 4.5%
Vif inh: HIV Vif self-association inhibitors, primary screen, imaging, HEK293T, single point | AID 602346, 2012 | HEK293T cells, Vif self-association by quenched fluorescence, 24 h | inhibition, % at 7.49 µM | actives 0.35% (n = 340,000); in the data active = inhibition above about 50%, passing the limit was not always enough
N-glyco inh: increase of ERlucT glycosylation luciferase signal, primary screen, N-linked glycosylation inhibitor project, D54 ERlucT cells, luminescence, set 2. D54 ERlucT glycosylation luciferase reporter, 24 h; percent of 100 nM tunicamycin response. reporter increase, % at 12.5 µM. actives 0.23% (n = 360,000). AID 588692, 2011;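 active = mean luciferase reporter signal, scaled so untreated is 0 and the glycosylation-blocking control 100, at or above a set limit in every replicate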;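 note: luciferase carries N-glycosylation sites so blocking glycosylation raises the light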
MsrA act: bovine MsrA enzyme activators, primary screen, biochemical, absorbance, HTS; Methionine sulfoxide reductase A (Bos taurus); purified bovine MsrA, absorbance read-out; activation, % at 10.6 µM; actives 0.3% (n = 360,000); AID 602163, 2012; in the data active = activation above about 7.5%
Numbers stand for hits.

Screening CC(=NNC(=O)C(C)n1nc(C)c([N+](=O)[O-])c1C)c1ccc(OCC(N)=O)cc1 (stereo unspecified) returned UCH37 inh inactive.
Screening Cc1ccsc1/C=C(\C(=O)c1ccc(OC(C)C)cc1)c1nc2ccccc2o1 returned UCH37 inh inactive, aDG glyco act inactive, MsrA inhibitor 4.6, Vif inh inactive, N-glyco inh inactive and MsrA act inactive.
For CCOc1ccc(-c2c(C(=O)NN=C(C)c3ccncc3)nnn2-c2nonc2N)cc1 the results were UCH37 inh inactive.
`COc1ccc(NC(=O)/C(=C/c2cccs2)NC(=O)c2ccco2)cc1` gave UCH37 inh inactive, aDG glyco act inactive, MsrA inhibitor inactive, Vif inh inactive, N-glyco inh inactive and MsrA act inactive.
Screening CN(C)c1ccc(C(C[N+](=O)[O-])c2c(N)n(C)c(=O)n(C)c2=O)c(F)c1C#N (stereo unspecified) returned UCH37 inh inactive, aDG glyco act inactive, MsrA inhibitor inactive, Vif inh inactive, N-glyco inh 28 and MsrA act inactive.
Screening CC1(C)Oc2ccc(C(=O)N/N=C/c3ccc(O)cc3)cc2NC1=O returned aDG glyco act inactive, MsrA inhibitor inactive, Vif inh 109, N-glyco inh inactive and MsrA act inactive.
For O=C(O)C/C(=C\c1cc(Br)cs1)c1nc2ccccc2o1 the results were UCH37 inh inactive, aDG glyco act inactive, MsrA inhibitor 4.6, Vif inh inactive, N-glyco inh inactive and MsrA act inactive.
For CCNC(=O)C1=C(O)c2sccc2N(C)S1(=O)=O the results were UCH37 inh inactive, aDG glyco act inactive, MsrA inhibitor inactive, Vif inh inactive, N-glyco inh inactive and MsrA act inactive.
`CC1Cc2ccccc2N1C(=O)COC(=O)c1ccccc1NCCO` (stereo unspecified) gave UCH37 inh inactive, aDG glyco act inactive, MsrA inhibitor inactive, Vif inh 66, N-glyco inh inactive and MsrA act inactive.
`CC(Nc1cc(N2CCN(C(=O)C(C)(C)C)CC2)ccc1[N+](=O)[O-])c1ccccc1` (stereo unspecified) gave UCH37 inh inactive, aDG glyco act inactive, MsrA inhibitor 10.7, Vif inh inactive, N-glyco inh inactive and MsrA act inactive.
`CCOC(=O)c1ccc2c(c1)n(CC)c(/C=C/N(C)c1ccccc1)[n+]2CC` gave UCH37 inh 23.5, aDG glyco act inactive, MsrA inhibitor inactive, Vif inh inactive, N-glyco inh inactive and MsrA act inactive.
`O=S(=O)(O)c1cc(O)c2c(O)c(N=Nc3cc(Cl)ccc3O)c(S(=O)(=O)O)cc2c1` gave UCH37 inh 34, aDG glyco act inactive, Vif inh inactive, N-glyco inh inactive and MsrA act inactive.
For Nc1cc(Cl)nc(NN=Cc2c(O)ccc3ccccc23)n1 the results were UCH37 inh inactive.
For CCC(C)C(=O)OC1CCC=C2C=CC(C)C(CCC3CC(O)CC(=O)O3)C21 (stereo unspecified) the results were aDG glyco act inactive, MsrA inhibitor inactive, Vif inh inactive, N-glyco inh 41 and MsrA act inactive.
`Cc1cc(C)nc(N/N=C/c2cc(C)n(CC(F)(F)F)c2C)n1` gave aDG glyco act inactive, MsrA inhibitor 4.6, Vif inh inactive, N-glyco inh inactive and MsrA act inactive.
Screening S=C(NC1CC1)N1CCc2ccccc2C1 returned UCH37 inh inactive, aDG glyco act inactive, MsrA inhibitor inactive, Vif inh 94, N-glyco inh inactive and MsrA act inactive.
Screening Cc1ccc(-n2c(SCC(=O)Nc3ccc4c(c3)OCO4)nnc2-c2cccs2)cc1 returned UCH37 inh inactive, aDG glyco act inactive, MsrA inhibitor inactive, Vif inh 75.9, N-glyco inh inactive and MsrA act inactive.
O=C1C2=C(c3ccccc31)[N+](=O)C1CCCCC1N2[O-] (stereo unspecified) was read as UCH37 inh 27, aDG glyco act inactive, MsrA inhibitor inactive, N-glyco inh inactive and MsrA act inactive.
CS/C(N)=N/N=Cc1c(O)ccc2ccccc12 was read as UCH37 inh inactive.
Screening CC(=O)c1cccc(NC(=S)NC(=O)C(C)C)c1 returned UCH37 inh inactive, aDG glyco act inactive, MsrA inhibitor inactive, Vif inh 86.5, N-glyco inh inactive and MsrA act inactive.
O=C(Cc1ccccc1)NN=Cc1cc(Br)cs1 was read as UCH37 inh inactive.
For CC/C(=N/Nc1cccc(C)c1)c1cnnc(SC)n1 the results were aDG glyco act inactive, MsrA inhibitor inactive, Vif inh 81.7, N-glyco inh inactive and MsrA act inactive.
Screening CCc1cc(C(=O)NN=Cc2ccc(O)cc2)c2ccccc2n1 returned UCH37 inh inactive.
O=C1CSC(=NN=Cc2cccs2)N1Cc1ccc(F)cc1 was read as UCH37 inh inactive.
CC(=O)c1ccc(Nc2nc(C(N)C3CCCCC3)cs2)cc1 (stereo unspecified) was read as aDG glyco act inactive, MsrA inhibitor inactive, Vif inh inactive, N-glyco inh inactive and MsrA act inactive.
Cc1cc(NC(=O)CSc2ccc(-c3nc4cc(C)c(C)cc4[nH]3)cn2)no1 was read as UCH37 inh inactive, aDG glyco act inactive, Vif inh inactive, N-glyco inh 44 and MsrA act inactive.
Screening O=C(CNc1cccc2ccccc12)N/N=C/C(Br)=C/c1ccccc1 returned aDG glyco act inactive, MsrA inhibitor inactive, Vif inh inactive, N-glyco inh 30.8 and MsrA act inactive.
For CC1(CC(=O)N/N=C/c2ccc(-c3ccc(C(=O)O)cc3)o2)OCCO1 the results were aDG glyco act inactive, MsrA inhibitor 9.0, Vif inh inactive, N-glyco inh inactive and MsrA act inactive.
For O=C1CCCN1c1ccc(S(=O)(=O)NCCOc2ccccc2)cc1 the results were UCH37 inh inactive, aDG glyco act inactive, MsrA inhibitor inactive, N-glyco inh inactive and MsrA act inactive.
For COc1cc(/C=C/c2[nH]c(=O)[nH]c(=O)c2[N+](=O)[O-])cc([N+](=O)[O-])c1O the results were UCH37 inh 21, aDG glyco act inactive, MsrA inhibitor inactive, Vif inh inactive, N-glyco inh inactive and MsrA act inactive.
Screening O=C(Cc1ccc([N+](=O)[O-])cc1)N/N=C/c1ccc([N+](=O)[O-])o1 returned aDG glyco act 10.2, MsrA inhibitor inactive, Vif inh inactive, N-glyco inh inactive and MsrA act inactive.
For NC(=NOC(=O)Cc1ccccc1[N+](=O)[O-])c1cccnc1 the results were UCH37 inh inactive.
Screening Cc1cc(C=Nn2cnnc2)c(C)n1-c1ccc(C(=O)O)cc1 returned UCH37 inh inactive.
